From ChEMBL document CHEMBL2384923, “Design, synthesis and antimicrobial activities evaluation of Schiff base derived from secnidazole derivatives as potential FabH inhibitors” (Bioorg Med Chem, 2013)
In brackets after ≈: the same amount, converted by molar mass.

Legend:
Staphylococcus aureus = assay: Antimicrobial activity against Staphylococcus aureus ATCC 6538 after 24 hrs by two fold serial dilution method; type: functional; settings: ATCC 6538, 24 h
In short: (§1)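 Tested per NCCLS by two-fold serial dilution in nutrient broth. The inoculum came from 24 h cultures on nutrient agar at 37 ± 1 °C and was adjusted with sterile saline to 1 ×10^4-105 CFU. […] Tubes were incubated at 37 ± 1 °C, and MIC was read visually after 24 h. Kanamycin and DDCP served as standards.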

Bacillus subtilis = assay: Antimicrobial activity against Bacillus subtilis ATCC 530 after 24 hrs by two fold serial dilution method; type: functional; settings: ATCC 530, 24 h; in short: as §1
Pseudomonas aeruginosa = assay: Antimicrobial activity against Pseudomonas aeruginosa ATCC 27853 after 24 hrs by two fold serial dilution method; type: functional; settings: ATCC 27853, 24 h; in short: as §1
Escherichia coli = assay: Antimicrobial activity against Escherichia coli ATCC 25922 after 24 hrs by two fold serial dilution method; type: functional; settings: ATCC 25922, 24 h; in short: as §1
[1] = Inhibition of Escherichia coli N-terminal His-tagged full length FabH expressed in Escherichia coli BL21 (DE3) using [3H]acetyl-CoA as substrate assessed as incorporation of [3H] signal into product after 25 mins by liquid scintillation counting analysis
In short: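 His-tagged FabH was purified on Ni-NTA. Holo-ACP was made from apo-ACP with ACPS and CoA. The 20 µL reaction held pH 7.0 sodium phosphate (20 mM), 0.5 mM DTT, 0.25 mM MgCl₂, 2.5 µM holo-ACP and 1 nM FabH, preincubated 1 min. The reaction started with a 2 µL mix of 25 µM acetyl-CoA and 0.75 µCi [³H]acetyl-CoA and ran 25 min. It was stopped with ice-cold TCA, and the washed pellet was counted. Inhibitors were added from DMSO stock, ≤2% DMSO final, and IC50 was determined.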

Row | SMILES | MIC (Staphylococcus aureus) [µg/mL] | MIC (Bacillus subtilis) [µg/mL] | MIC (Pseudomonas aeruginosa) [µg/mL] | MIC (Escherichia coli) [µg/mL] | IC50 [1] [µM]
1 | NC[C@H]1O[C@H](O[C@H]2[C@H](O)[C@@H](O[C@H]3O[C@H](CO)[C@@H](O)[C@H](N)[C@H]3O)[C@H](N)C[C@@H]2N)[C@H](O)[C@@H](O)[C@@H]1O [KANAMYCIN] | 1.56 (≈ 3.22 µM) | 1.56 (≈ 3.22 µM) | 3.13 (≈ 6.46 µM) | 3.13 (≈ 6.46 µM) | 
2 | Cc1ncc([N+](=O)[O-])n1CC(=O)N/N=C/c1ccccc1F | > 100 | > 100 | > 100 | > 100 | 47.5
3 | Cc1ncc([N+](=O)[O-])n1CC(=O)N/N=C/c1cccc(Br)c1 | > 100 | > 100 | 50 (≈ 137 µM) | 25 (≈ 68.3 µM) | 
4 | Cc1ncc([N+](=O)[O-])n1CC(=O)N/N=C/c1cccc(Cl)c1 | 50 (≈ 155 µM) | 50 (≈ 155 µM) | 50 (≈ 155 µM) | 25 (≈ 77.7 µM) | 
5 | COc1ccccc1/C=N/NC(=O)Cn1c([N+](=O)[O-])cnc1C | > 100 | > 100 | 50 (≈ 158 µM) | 50 (≈ 158 µM) | 42.4
6 | Cc1ncc([N+](=O)[O-])n1CC(=O)N/N=C/c1ccccc1Cl | 50 (≈ 155 µM) | 50 (≈ 155 µM) | > 100 | > 100 | 
7 | Cc1ncc([N+](=O)[O-])n1CC(=O)N/N=C/c1cccc(F)c1 | 25 (≈ 81.9 µM) | 25 (≈ 81.9 µM) | 50 (≈ 164 µM) | 50 (≈ 164 µM) | 
8 | Cc1ncc([N+](=O)[O-])n1CC(=O)N/N=C/c1cccc([N+](=O)[O-])c1 | 50 (≈ 150 µM) | > 100 | 50 (≈ 150 µM) | 25 (≈ 75.2 µM) | 
9 | Cc1ncc([N+](=O)[O-])n1CC(=O)N/N=C/c1ccc(F)cc1F | 25 (≈ 77.3 µM) | 50 (≈ 155 µM) | 50 (≈ 155 µM) | 50 (≈ 155 µM) | 
10 | Cc1ncc([N+](=O)[O-])n1CC(=O)N/N=C/c1ccc(N(C)C)cc1 | 25 (≈ 75.7 µM) | 12.5 (≈ 37.8 µM) | 12.5 (≈ 37.8 µM) | 12.5 (≈ 37.8 µM) | 15.9
11 | Cc1ncc([N+](=O)[O-])n1CC(=O)N/N=C/c1ccc(Cl)cc1 | > 100 | > 100 | 50 (≈ 155 µM) | 50 (≈ 155 µM) | 
12 | COc1cccc(/C=N/NC(=O)Cn2c([N+](=O)[O-])cnc2C)c1 | 25 (≈ 78.8 µM) | 50 (≈ 158 µM) | 50 (≈ 158 µM) | 25 (≈ 78.8 µM) | 
13 | Cc1ncc([N+](=O)[O-])n1CC(=O)N/N=C/c1ccc(O)cc1 | > 100 | > 100 | > 100 | 50 (≈ 165 µM) | 
14 | Cc1ncc([N+](=O)[O-])n1CC(=O)N/N=C/c1ccc([N+](=O)[O-])cc1 | 25 (≈ 75.2 µM) | 50 (≈ 150 µM) | 25 (≈ 75.2 µM) | 25 (≈ 75.2 µM) | 
15 | Cc1ncc([N+](=O)[O-])n1CC(=O)N/N=C/c1ccc(F)cc1 | > 100 | > 100 | > 100 | > 100 | 58.3

Now from value to molecule:

Row | MIC (Staphylococcus aureus) [µg/mL] | MIC (Bacillus subtilis) [µg/mL] | MIC (Pseudomonas aeruginosa) [µg/mL] | MIC (Escherichia coli) [µg/mL] | IC50 [1] [µM] | SMILES
16 | 3.13 (≈ 9.5 µM) | 3.13 (≈ 9.5 µM) | 6.25 (≈ 19 µM) | 3.13 (≈ 9.5 µM) | 2.3 | Cc1cc(/C=N/NC(=O)Cn2c([N+](=O)[O-])cnc2C)cc(C)c1C
17 | 12.5 (≈ 41.5 µM) | 25 (≈ 83 µM) | 6.25 (≈ 20.7 µM) | 6.25 (≈ 20.7 µM) | 6.2 | Cc1ccc(/C=N/NC(=O)Cn2c([N+](=O)[O-])cnc2C)cc1
18 | 25 (≈ 68.3 µM) | 25 (≈ 68.3 µM) | 12.5 (≈ 34.1 µM) | 25 (≈ 68.3 µM) |  | Cc1ncc([N+](=O)[O-])n1CC(=O)N/N=C/c1ccc(Br)cc1
19 | 12.5 (≈ 37.6 µM) | 12.5 (≈ 37.6 µM) | 25 (≈ 75.2 µM) | 25 (≈ 75.2 µM) | 19.8 | Cc1ncc([N+](=O)[O-])n1CC(=O)N/N=C/c1ccccc1[N+](=O)[O-]
20 | 12.5 (≈ 39.4 µM) | 6.25 (≈ 19.7 µM) | 6.25 (≈ 19.7 µM) | 6.25 (≈ 19.7 µM) | 4.5 | COc1ccc(/C=N/NC(=O)Cn2c([N+](=O)[O-])cnc2C)cc1
21 | 12.5 (≈ 36 µM) | 25 (≈ 72 µM) | 12.5 (≈ 36 µM) | 12.5 (≈ 36 µM) | 8.8 | COc1ccc(/C=N/NC(=O)Cn2c([N+](=O)[O-])cnc2C)cc1OC
